Dynein cargo inh – blocks dynein driven cargo transport along microtubules; 3617.4 mouse cells, GR-EGFP nuclear translocation imaging; test concentration mostly 20 µM; stimulated with dexamethasone, 1 µM; active compounds read low; z-score, hits read low; actives 0.47% (n = 220,000); AID 1381;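 active = plate z-score of nuclear minus cytoplasmic receptor signal below a set negative limit, without overly bright fluorescence or cell loss, cut at about -3.5 in these data, passing the limit was not always enough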;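 also: z-score of nuclear minus cytoplasmic ring GR-EGFP intensity difference per well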
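Buffer or medium: tetracycline-free induction medium containing charcoal-stripped FBS / Reagent: dexamethasone agonist, 1.0 µM final, for 30 min / Technique: automated 10x imaging of fixed Hoechst-stained cells / Times: induction 48 h, compound 1 h, agonist 30 min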
XBP1 UPR activ – adaptive UPR (XBP1) activation; CHO-XBP1 luciferase reporter, IRE1-XBP1 UPR activation, luminescence; percent of tunicamycin response, DMSO as zero; activation, % at 20 µM; actives 0.33% (n = 330,000); AID 463104;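 active = versus positive control, 20 µM dose yields 30% or more activation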
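Assay system: CHO-XBP1 luciferase reporter cells; Schedule: 6 h treatment, 37 °C; Detection: glow luminescence from Steady-Glo reagent; Benchmarks: high control tunicamycin 10 µg/mL final, low control DMSO vehicle only.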
CHOP inh – blocks CHOP induction under ER stress; CHO-K1 CHOP-promoter luciferase, tunicamycin-induced, 15-18 h; inhibition, % at 10 µM; actives 3.8% (n = 220,000);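 active = compounds that reduced the stress-induced luciferase reporter signal by more than about 70% of percent inhibition, limit read from the data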
p-CIP stab down – p/CIP protein destabilization | Q05BA5 | F442A p/CIP-EGFP cells, EGFP fluorescence, 16 h | decrease of EGFP signal, % at 10 µM | actives 0.01% (n = 290,000);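 active = EGFP signal decrease of at least 30% at 10 µM or well 3 SD below plate mean, unless failing retest; inactive = the rest, including hits failing retest or dose response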
Beta2AR agonist – activates human beta-2 adrenergic receptor causing internalization. P07550. Am2.2-beta2AR cells, FAP receptor internalization, flow cytometry. response, % (test concentration not listed). actives 0.43% (n = 340,000). AID 504454;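 active = response above a set limit, near 3 SD of response in nonfluorescent compounds, cut at about 42% in these data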
Target sequence (P07550 whole entry, looked up): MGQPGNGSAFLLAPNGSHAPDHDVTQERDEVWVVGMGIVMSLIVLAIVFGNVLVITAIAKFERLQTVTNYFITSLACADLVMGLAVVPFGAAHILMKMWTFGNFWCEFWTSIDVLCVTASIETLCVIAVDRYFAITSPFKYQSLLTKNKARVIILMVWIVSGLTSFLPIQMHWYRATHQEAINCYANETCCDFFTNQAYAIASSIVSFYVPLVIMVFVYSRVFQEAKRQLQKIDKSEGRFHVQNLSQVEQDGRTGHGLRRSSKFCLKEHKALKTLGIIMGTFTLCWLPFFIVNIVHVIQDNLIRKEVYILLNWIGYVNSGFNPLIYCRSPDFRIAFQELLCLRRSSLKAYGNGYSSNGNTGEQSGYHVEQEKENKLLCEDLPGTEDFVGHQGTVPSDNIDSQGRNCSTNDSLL
CHOP UPR activ – activators of apoptotic arm of unfolded protein response (CHOP); AID 449763; activation, % at 10 µM; CHO-CHOP luciferase reporter, UPR activation, luminescence; percent of tunicamycin response over DMSO baseline; actives 0.34% (n = 330,000);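 active = at 10 µM dose, activation of 40% or more, normalized to positive control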
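Dosing – one dose, 10 µM in 0.5% DMSO · System – CHO-CHOP cells, stable luciferase reporter of PERK-eIF2a-CHOP signalling · Input – 500 cells/well · Control set – tunicamycin 10 µg/mL final as positive, DMSO-only wells as negative · Timing – 6 h compound treatment, 37 °C · Measure – % activation vs tunicamycin · Technique – luminescence read with Steady-Glo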
Numbers stand for hits. Many of the other results were omitted from the sample, so hits are more common in it than they were.

For CC(=O)O[C@H]1C(=O)[C@@]2(C)C([C@H](OC(=O)c3ccccc3)[C@]3(O)C[C@H](OC(=O)[C@H](O)[C@@H](NC(=O)c4ccccc4)c4ccccc4)C(C)=C1C3(C)C)[C@]1(OC(C)=O)CO[C@@H]1C[C@@H]2O (stereo partly specified) the results were CHOP inh 88.
Screening CC(=O)Nc1ccc2c(c1)Cc1cc(N3C(=O)C=CC3=O)ccc1-2 returned Beta2AR agonist 44.5.
`COc1ccc2c(c1OC)C(=O)N1C2SC[C@H]1C(=O)NC1CC1` (stereo partly specified) gave XBP1 UPR activ inactive, p-CIP stab down inactive, Beta2AR agonist inactive and CHOP UPR activ inactive.
Screening CSc1c(CN2CCN(C)CC2)c2ccccc2n1C returned XBP1 UPR activ inactive, Beta2AR agonist inactive and CHOP UPR activ inactive.
`Cc1ccc(S(=O)(=O)/N=C(/Nc2cccc(O)c2)c2ccccc2)cc1` gave XBP1 UPR activ inactive, p-CIP stab down inactive, Beta2AR agonist inactive and CHOP UPR activ inactive.
c1coc(-c2nc3c4c5c(sc4ncn3n2)CCCC5)c1 was read as Dynein cargo inh inactive, XBP1 UPR activ inactive, CHOP inh 79, p-CIP stab down inactive, Beta2AR agonist inactive and CHOP UPR activ inactive.
For CCN(CC)c1ccc2cc(-c3nnc(-c4ccccc4)o3)c(=O)oc2c1 the results were Dynein cargo inh -4.5, XBP1 UPR activ inactive, CHOP inh inactive, p-CIP stab down inactive and CHOP UPR activ inactive.
For COc1ccc(C(=O)N/C(N)=N/c2nc3ccccc3o2)cc1 the results were Dynein cargo inh inactive, XBP1 UPR activ inactive, CHOP inh inactive, p-CIP stab down inactive, Beta2AR agonist inactive and CHOP UPR activ inactive.
Screening Cc1onc(-c2ccccc2)c1C(=O)NNC(=S)NC(=O)c1ccc(Cl)cc1Cl returned Dynein cargo inh inactive, XBP1 UPR activ inactive, CHOP inh 86, p-CIP stab down inactive, Beta2AR agonist inactive and CHOP UPR activ inactive.
Screening CCOC(=O)c1sc(NC(=O)CSc2ccccn2)c(C#N)c1C returned Dynein cargo inh inactive, XBP1 UPR activ inactive, CHOP inh 79, p-CIP stab down inactive, Beta2AR agonist inactive and CHOP UPR activ inactive.
Screening COc1ccc(NS(=O)(=O)c2cccc(NC(=O)c3ccc(S(=O)(=O)N4CCCCCC4)cc3)c2)cc1 returned Dynein cargo inh inactive, XBP1 UPR activ inactive, CHOP inh 75, p-CIP stab down inactive, Beta2AR agonist inactive and CHOP UPR activ inactive.
For Cc1cc(Br)ccc1NC(=O)CNC(=O)Cn1ncc(Cl)c(Cl)c1=O the results were Dynein cargo inh inactive, XBP1 UPR activ inactive, CHOP inh 106, p-CIP stab down inactive, Beta2AR agonist inactive and CHOP UPR activ inactive.
Screening COC(=O)C1CCN(CC(=O)Nc2ccc(OC)c(Cl)c2)CC1 returned Dynein cargo inh inactive, XBP1 UPR activ inactive, CHOP inh inactive, p-CIP stab down inactive, Beta2AR agonist inactive and CHOP UPR activ inactive.
`COc1ccc(OCC(O)CNC(=O)c2ccc(Br)cc2)cc1` (stereo unspecified) gave Dynein cargo inh inactive, XBP1 UPR activ inactive, CHOP inh inactive, p-CIP stab down inactive, Beta2AR agonist inactive and CHOP UPR activ inactive.
`O=C(NC1CC(=O)N(c2ccc3c(c2)OCCO3)C1)N1CCC(O)CC1` (stereo unspecified) gave XBP1 UPR activ inactive, Beta2AR agonist inactive and CHOP UPR activ inactive.
CC(C)Cc1cc(C(=O)N2CCN(C(c3ccccc3)c3ccccc3)CC2)no1 was read as Dynein cargo inh inactive, XBP1 UPR activ inactive, CHOP inh inactive, p-CIP stab down inactive, Beta2AR agonist inactive and CHOP UPR activ inactive.
For O=C(COC(=O)c1ccc2c(c1)C(=O)N(c1cccc3ncccc13)C2=O)c1ccc(Cl)cc1 the results were Dynein cargo inh inactive, XBP1 UPR activ inactive, CHOP inh 87, p-CIP stab down inactive, Beta2AR agonist 63 and CHOP UPR activ inactive.
O=C(COC(=O)c1cc2ccccc2o1)NCc1ccco1 was read as XBP1 UPR activ inactive, Beta2AR agonist inactive and CHOP UPR activ inactive.
Screening O=C(N/N=C/c1ccc([N+](=O)[O-])o1)c1cn(-c2ccccc2)nc1-c1ccccc1 returned Dynein cargo inh inactive, XBP1 UPR activ inactive, CHOP inh 94.9, p-CIP stab down inactive, Beta2AR agonist inactive and CHOP UPR activ inactive.
`Cc1cccc(-c2nc(=S)c3c(o2)CCCC3)c1` gave Dynein cargo inh inactive, XBP1 UPR activ inactive, CHOP inh 76.6, p-CIP stab down inactive, Beta2AR agonist inactive and CHOP UPR activ inactive.
`Cc1c2cnn(CC(=O)Nc3c(F)c(F)cc(F)c3F)c(=O)c2c(C)n1Cc1ccc(F)cc1` gave Dynein cargo inh inactive, XBP1 UPR activ inactive, CHOP inh 79, p-CIP stab down inactive and CHOP UPR activ inactive.
Cc1ccc(-c2oc3ncnc(N)c3c2-c2ccc(C)cc2)cc1 was read as Dynein cargo inh inactive, XBP1 UPR activ inactive, CHOP inh 82, p-CIP stab down inactive, Beta2AR agonist inactive and CHOP UPR activ inactive.
For O=C(CCC(=O)Nc1ccc(F)cc1)N/N=C/c1ccccc1 the results were XBP1 UPR activ inactive, p-CIP stab down inactive, Beta2AR agonist inactive and CHOP UPR activ inactive.
Cc1ccc2ncccc2c1NS(=O)(=O)c1ccccc1 was read as Dynein cargo inh inactive, XBP1 UPR activ inactive, CHOP inh 82, p-CIP stab down inactive, Beta2AR agonist inactive and CHOP UPR activ inactive.
For COc1cccc(C(=O)COC(=O)c2n[nH]c(=O)c3ccccc23)c1 the results were Dynein cargo inh inactive, XBP1 UPR activ inactive, CHOP inh inactive, p-CIP stab down inactive, Beta2AR agonist inactive and CHOP UPR activ inactive.
`CS(=O)(=O)c1ccccc1C(=O)Nc1cc2c(cc1C(=O)O)OCCCO2` gave XBP1 UPR activ inactive, p-CIP stab down inactive, Beta2AR agonist inactive and CHOP UPR activ inactive.
CCOC(=O)c1c(/N=C/N(C)C)sc(/C=N/Nc2ccccc2)c1-c1ccccc1Cl was read as Dynein cargo inh inactive, XBP1 UPR activ inactive, CHOP inh inactive, p-CIP stab down inactive, Beta2AR agonist inactive and CHOP UPR activ inactive.
For COc1ccc(NC(=O)CSc2nnnn2C)cc1 the results were Dynein cargo inh inactive, XBP1 UPR activ inactive, CHOP inh inactive, p-CIP stab down inactive, Beta2AR agonist inactive and CHOP UPR activ inactive.
Screening CC(C)c1nc(N2CCOCC2)c(C#N)c2c1CCC2 returned Dynein cargo inh inactive, XBP1 UPR activ inactive, CHOP inh 72, p-CIP stab down inactive, Beta2AR agonist inactive and CHOP UPR activ inactive.
